FXIa inh: factor XIa (human) inhibition. P03951. AID 798. actives 0.14% (n = 220,000). inhibition, % at 5 µM. purified FXIa, Boc-Glu-Ala-Arg-AMC fluorogenic substrate;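 active = inhibition of at least 40%; inactive = inhibition below 40%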;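 also: fluorescence of freed AMC excited at 355 nm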
thrombin 1536: thrombin (human) inhibition; alpha-thrombin, Boc-VPR-AMC fluorogenic substrate cleavage; actives 0.26% (n = 220,000); inhibition, % at 5 µM;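 active = inhibition at or above 40%; inactive = inhibition below 40%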
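Material: Human alpha-thrombin protein | Buffer or medium: pH 7.5 Tris-saline with Tween 20 | Reagent: Boc-VPR-AMC substrate, 15 µM final | Schedule: Reaction at ambient temperature | Detection: AMC fluorescence at 355 nm excitation and 460 nm emission | Evaluation: Percent inhibition scaled between no-compound controls and no-enzyme blanks | Controls: no-compound enzyme wells and no-enzyme blanks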
Redox H2O2 prof: compounds producing H2O2 with reducing agent – biochemical, NIH compound library profiling, artefact control for MLSCN library redox annotation, primary screen. activation, % at 10 µM. actives 0.03% (n = 200,000). DTT-dependent redox cycling H2O2, phenol red/HRP absorbance; 100% = 100 µM peroxide control, 0% = buffer;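 active = activation of at least 50% relative to the plate's high and low controls in the primary single-dose screen; inactive = activation below 50%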;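 also: compound incubated with DTT at 0.8 mM final as the reducing agent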
hK5 inh: blocks human kallikrein 5 protease activity | Q9Y337 | recombinant hK5, fluorogenic AMC substrate cleavage | inhibition, % at 5 µM | actives 0.59% (n = 210,000) | AID 873;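 active = inhibition of 40% or more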
FXIIa inh: blocks human coagulation factor XIIa protease activity; actives 0.3% (n = 220,000); inhibition, % at 5 µM; purified FXIIa, Boc-QGR-AMC fluorogenic substrate, 2 h; P00748; in the data active = inhibition above about 40%
Target sequence (P00748 20-372 limits assumed): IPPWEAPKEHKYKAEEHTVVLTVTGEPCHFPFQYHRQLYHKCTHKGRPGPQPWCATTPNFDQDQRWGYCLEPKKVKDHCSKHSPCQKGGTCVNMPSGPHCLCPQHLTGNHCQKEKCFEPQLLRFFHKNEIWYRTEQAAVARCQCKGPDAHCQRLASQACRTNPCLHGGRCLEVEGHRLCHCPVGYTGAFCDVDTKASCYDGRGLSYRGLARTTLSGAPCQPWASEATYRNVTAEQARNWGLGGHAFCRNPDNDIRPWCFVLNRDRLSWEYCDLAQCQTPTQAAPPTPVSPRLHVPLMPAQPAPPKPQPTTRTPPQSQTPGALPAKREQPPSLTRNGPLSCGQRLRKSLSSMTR
Target sequence (P00748 373-615 limits assumed): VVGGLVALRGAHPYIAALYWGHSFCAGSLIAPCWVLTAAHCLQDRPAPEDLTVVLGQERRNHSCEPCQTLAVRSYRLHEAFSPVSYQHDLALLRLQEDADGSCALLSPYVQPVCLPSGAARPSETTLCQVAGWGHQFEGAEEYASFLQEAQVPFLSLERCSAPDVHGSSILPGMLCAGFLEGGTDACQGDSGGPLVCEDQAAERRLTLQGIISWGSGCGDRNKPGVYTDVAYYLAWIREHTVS
S1P3 antag-1: antagonists of human S1P3 receptor | Q99500 | CHO S1P3 NFAT-BLA reporter, FRET fluorescence, antagonist mode | inhibition, % at 4.98 µM | actives 0.27% (n = 170,000) | AID 485;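 active = inhibition above the plate cutoff, the mean inhibition of test wells on that plate plus 3 SD, cut at about 28% in these data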;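 also: cells challenged with S1P at its EC80 of 0.8 µM; blue over green emission ratio from cleaved BLA substrate after 4 h stimulation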
S1P3 antag-2: confirmation of human S1P3 receptor antagonists. CHO S1P3 NFAT-BLA reporter, FRET, antagonist mode. actives 30% (n = 240). shares compounds with S1P3 antag-1. AID 1429. inhibition, % at 4.98 µM;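 active = inhibition above the hit threshold that was computed for the earlier primary screen, cut at about 30% in these data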
A number is an active result; . = inactive; / = no result shown. Most compounds without a hit are left out; they make up all but 1.2% or so of the library.

SMILES	FXIa inh	thrombin 1536	Redox H2O2 prof	hK5 inh	FXIIa inh	S1P3 antag-1	S1P3 antag-2
COc1cccc(NC(=O)CN2CCN(S(=O)(=O)c3ccc(C(C)C)cc3)CC2)c1	.	.	.	.	.	.	/
O=C(c1ccccc1)C1CN(c2ccccc2)CC1c1ccc(Cl)cc1 (stereo not drawn)	.	.	.	62	54	/	/
CC(CC(=O)N1CCN(c2ccc(C(F)(F)F)cn2)CC1)n1ccnc1 (stereo not drawn)	.	.	.	.	.	36.3	.
O=C(C1=C[C@H](c2coc3ccccc3c2=O)C[C@H](OCCCCO)O1)N1CCOCC1	.	.	.	.	.	.	/
CC(=O)NC1C(=O)N(C)c2ccc(Br)cc21 (stereo not drawn)	.	.	.	45	.	/	/
O=C(c1cccs1)n1nc(-c2ccc(Cl)cc2)nc1NCc1ccco1	.	.	.	.	.	/	/
Cc1ccsc1C(C(=O)NC(C)(C)C)N(C(=O)c1csnn1)c1ccccc1 (stereo not drawn)	.	.	.	.	.	.	/
Cc1ccc(OCC(O)CN2CC3(C)CC2CC(C)(C)C3)cc1 (stereo not drawn)	.	.	.	.	.	.	/
CCC(C)C(NC(=O)OC(C)(C)C)C(=O)NC(C(=O)NC(C)C(N)=O)C(C)C (stereo not drawn)	.	.	.	.	.	.	/
CC(=O)Nc1nnc(SCc2ccc(F)cc2)s1	.	.	.	56	.	/	/
COc1ccc(C(CC(=O)c2ccc(C)cc2)Nc2ccc([N+](=O)[O-])cc2)cc1 (stereo not drawn)	.	.	.	.	.	43.9	79.4
COc1ccc(NC(=O)CC23CC4CC(C2)CC(n2nnc(C)n2)(C4)C3)cc1	.	.	.	.	.	.	/
Cc1ccc(NC(=O)Nc2c(Cl)cccc2Cl)cn1	.	.	/	.	.	.	/
Cc1ccc(O)c(-c2cc(-c3ccccc3[N+](=O)[O-])[nH]n2)c1	.	.	.	.	.	.	/
NCCCC[C@@H](C(=O)N1CCNCC1)n1cc([C@@H](N)CO)nn1	.	.	.	.	.	.	/
CC(NC(=S)Nc1ccccc1C(F)(F)F)C1CC2CCC1C2 (stereo not drawn)	.	.	.	.	.	.	/
O=C(COc1ccc2c(c1)OCO2)Nc1ccccc1C(F)(F)F	.	.	.	.	.	.	/
C/C(Cn1nnc2ccccc21)=N\NC(=O)c1cccc(Br)c1	.	.	.	.	.	28.9	.
Cc1ccc(NC(=O)C2(c3ccc([N+](=O)[O-])cc3)CCCC2)cc1	.	.	.	.	.	48.1	50.3
CC(=O)CCC(=O)OCC(=O)Nc1ccc(SC(F)F)cc1	.	.	.	.	.	43.2	.
COC(=O)C1=C(N)Oc2cc(C)n(CC3CCCO3)c(=O)c2C1c1ccccc1OC (stereo not drawn)	.	.	.	.	.	.	/
CCSc1nnc(NC(=O)c2ccco2)s1	.	44	.	.	.	.	/
CCN1CCN(C(=O)Nc2ccccc2OC)CC1	.	.	.	83	.	/	/
O=[N+]([O-])c1c(NCc2ccco2)ccc2nonc12	.	.	/	.	.	106.5	.
CCOc1cc(S(=O)(=O)NCc2ccncc2)ccc1Cl	.	.	.	.	.	28.9	.
SMILES	FXIa inh	thrombin 1536	Redox H2O2 prof	hK5 inh	FXIIa inh	S1P3 antag-1	S1P3 antag-2
Cc1ccc(S(=O)(=O)Nc2cc(=O)[nH]c(SCC(=O)Nc3cccc(C)c3)n2)cc1	.	.	/	.	.	.	/
Cc1ccc(C)c(NC(=O)Cn2nnc(C(=O)Nc3c(C)cccc3C)c2N)c1	.	.	.	52	.	.	/
O=C(c1ccccc1)n1nc(-c2ccccc2)nc1NCc1ccco1	.	73	.	.	.	.	/
O=C(Cn1nnc(-c2ccccc2)n1)OCc1csc(-c2ccccc2)n1	.	.	.	.	49	.	/
COC(=O)C(C)(C)ONC(=O)Nc1ccccc1Cl	.	.	.	.	.	39.0	.
CCO/C(=C/c1sc2ccc(OC)cc2[n+]1CCCS(=O)(=O)[O-])CC	.	.	.	.	.	/	/
CCOC(=O)C(=O)N(Nc1ccc(C)cc1)c1ccc(C)cc1	50	.	/	.	.	.	/
CSc1nc2cc3c(cc2n1C(=O)c1ccc(C)cc1)OCCO3	67	88	.	.	.	/	/
CC(C)(C)c1ccc(C(=O)Nc2cccc3c(=O)[nH][nH]c(=O)c23)cc1	.	.	.	.	.	38.4	.
CCOC(=O)C(=CNc1ccc(C)cc1C)C(=O)OCC	.	.	.	.	.	/	/
O=C(NCc1ccc2c3c(cccc13)C(=O)N2)c1cccs1	57	.	/	56	42	.	/
COc1cc(C(=O)O/N=C2\C=CC(=O)C=C2C)cc(OC)c1OC	.	.	.	.	41	.	/
CCC(O)C1CCN(C(=O)c2cc(COc3ccc4ncccc4c3)on2)CC1 (stereo not drawn)	.	.	.	.	.	33.0	.
CCOC(=O)N1CCN(C(=O)CCl)CC1	.	.	.	.	.	.	/
Cc1sc2ncnc(NCC3COc4ccccc4O3)c2c1C (stereo not drawn)	.	.	.	.	.	32.1	33.0
Oc1ccc(/C=N/N2CCN(C3c4ccccc4-c4ccccc43)CC2)cc1	.	.	/	.	.	.	/
c1ccc(-c2csc3ncnc(NCC4COc5ccccc5O4)c23)cc1 (stereo not drawn)	.	.	.	56.9	41.0	36.5	.
CCC(=O)NNC(=O)CCC(=O)Nc1cccc(Cl)c1C	.	.	.	.	.	.	/
Cc1cc(NNC(=O)Nc2cccc(Cl)c2)nc2c1c(C)nn2C	.	.	/	.	.	31.7	.
O=C(NC(Nc1nc2ccc([N+](=O)[O-])cc2s1)(C(F)(F)F)C(F)(F)F)c1ccccc1Cl	.	.	.	.	.	69.5	53.1
Cc1ccc(C(=O)NCC(=O)OC(C)C(=O)Nc2ccc(N3CCOCC3)cc2)s1 (stereo not drawn)	44	.	/	77	82	.	/
Cc1c(NC(=O)C(C)N2C(=O)C3CCCCC3C2=O)c(=O)n(-c2ccccc2)n1C (stereo not drawn)	.	.	.	.	.	.	/
COc1ccc(NC(=O)C2CCC(=O)N2)cc1 (stereo not drawn)	.	.	.	.	.	.	/
O=C(Nc1nc(-c2ccc(Cl)s2)cs1)c1cccs1	91	.	.	.	73	.	/
Cc1noc(C)c1CSc1nc2ccccc2c(=O)n1-c1ccccc1	.	.	.	.	.	.	/

Screening data (PubChem BioAssay)
